This is a sample that favours compounds with a hit; in the whole collection about 1.8% have one here.
CASP6 VEID inh = blocks human caspase-6 cleavage activity. P55212. purified caspase-6, Z-VEID-R110 cleavage fluorescence. inhibition, % at 12.5 µM. 0.53% of 350,000 active;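 active = mean inhibition across replicates at least about 35%, with every replicate also reaching that limit, limit read from the data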;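 also: 0% = median of neutral control wells and 100% = no fluorescence left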
NSD2 HMT inh = blocks human histone methyltransferase NSD2; O96028; NSD2 peptide methylation, AlphaScreen, 120 min; inhibition, % at 12.5 µM; 0.54% of 310,000 active; in the data active = inhibition above about 50%
TDP2 absorb = blocks human TDP2 phosphodiesterase activity. recombinant TDP2, T5PNP hydrolysis, p-nitrophenol absorbance 415 nm. inhibition, % at 12.8 µM. 0.34% of 370,000 active. AID 720702;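 active = inhibition above the mean of all tested compounds plus 3 SD, set per campaign, cut at about 25% in these data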;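 also: 0% = DMSO with enzyme and 100% = buffer with substrate but no TDP2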
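System: recombinant human TDP2 / Amount: 120 nM TDP2 per well / Also added: 5 mM T5PNP chromogenic substrate / Doses: 12.8 µM single point, 1% DMSO / Incubation: 2 h at 37 °C / Detection: p-Nitrophenol epi absorbance / Evaluation: % inhibition relative to enzyme-containing and enzyme-free wells / Repeats: singlicate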
MBD2 inh = MBD2-methylated oligo binding inhibition. TR-FRET, MBD2 binding to methylated oligonucleotide. AID 686964. inhibition, % at 4.4 µM. 0.31% of 370,000 active; in the data active = inhibition above about 13%
Target sequence (Q9UBB5 whole entry, looked up): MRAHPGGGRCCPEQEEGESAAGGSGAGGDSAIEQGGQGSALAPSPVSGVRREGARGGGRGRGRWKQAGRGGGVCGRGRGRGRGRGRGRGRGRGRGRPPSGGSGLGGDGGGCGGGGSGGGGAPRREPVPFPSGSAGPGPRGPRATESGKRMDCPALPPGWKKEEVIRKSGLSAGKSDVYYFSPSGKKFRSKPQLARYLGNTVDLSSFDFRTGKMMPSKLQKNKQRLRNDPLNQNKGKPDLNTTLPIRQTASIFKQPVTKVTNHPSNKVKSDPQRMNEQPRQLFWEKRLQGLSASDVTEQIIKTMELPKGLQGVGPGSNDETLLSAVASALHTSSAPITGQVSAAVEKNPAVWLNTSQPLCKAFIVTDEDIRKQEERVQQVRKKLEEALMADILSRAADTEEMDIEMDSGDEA
UHRF1 binding = human UHRF1 methylated DNA binding inhibitors; Q96T88; UHRF1 binding to methylated oligo, TR-FRET; inhibition, % at 4.4 µM; 0.75% of 370,000 active;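 also: UHRF1 SRA domain binding a hemimethylated CpG hairpin DNA probe; 0% = median of test compound wells and 100% = reference inhibitor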
LEDGF integ inh = blocks HIV-1 LEDGF/p75-dependent DNA integration. TR-FRET IN-LEDGF/p75 DNA integration, Eu/Cy5. inhibition, % at 3.7 µM. 0.64% of 370,000 active;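 active = inhibition above the screen-wide mean plus 3 SD, cut at about 13% in these data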;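 also: signal is the Cy5 over europium emission ratio at 671 and 618 nm; 0% = plate median of compound wells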
UHRF1 DNA bind = counter-screen for MBD2 inhibitors: human UHRF1 methylated DNA binding inhibitors; shares compounds with MBD2 inh; UHRF1 binding to methylated oligonucleotide, TR-FRET; inhibition, % at 4.4 µM; 25% of 1,000 active; AID 720530;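 also: UHRF1 SRA domain binding a labeled hemimethylated CpG hairpin DNA; 0% = vehicle only and 100% = reference inhibitor with vehicle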
MBD2 DBD conf = MBD2-DBD methyl-DNA binding inhibition, TR-FRET confirmation; shares compounds with MBD2 inh; TR-FRET MBD2-DBD binding to methylated oligonucleotide; inhibition, % at 4.4 µM; 26% of 1,000 active; AID 720531; in the data active = inhibition above about 14%
Numbers without * were called inactive; nt = not tested or not shown; ! = not active in a repeat. Rule as the data show it, unless noted: active = inhibition above about 21%; inactive = the rest.

SMILES	CASP6 VEID inh	NSD2 HMT inh	TDP2 absorb	MBD2 inh	UHRF1 binding	LEDGF integ inh	others
CN(C)c1ccc2c(c1)[C@@H]1C[C@@H](CC(=O)N3CCOCC3)O[C@@H](CO)[C@@H]1O2	55*	nt	nt	nt	nt	nt
OCC1(CCOc2ccccc2)CCN(CCCn2cccn2)CC1	-3	-4	-12	13*	19	-4	UHRF1 DNA bind=8;MBD2 DBD conf=3
COc1cc(OC)nc(Oc2ccccc2/C=N/O)n1	-2	-2	-4	15*	0	3	UHRF1 DNA bind=0;MBD2 DBD conf=4
O=[N+]([O-])c1cccc(NC(=S)N2CCCC2)c1	-2	0	24	7	27*	2
COc1ccccc1-c1cnc2c(c1)C(=O)N([C@H](C)CO)C[C@@H](C)[C@@H](CN(C)C(=O)c1cccnc1)O2	0	nt	nt	nt	nt	nt
O=C(Nc1ccc(F)c(Cl)c1)Nc1csc2ccccc12	2	-3	-6	4	5	-2
O=C(O)c1cccc(Sc2cc(Cl)ccc2C(=O)O)c1	-1	nt	6	13*	20	2	UHRF1 DNA bind=6;MBD2 DBD conf=9
CC1CCCCC1NCC#CCOc1ccc(Cl)cc1 (centres undefined)	0	2	2	-1	0	1
O=C(C1CC1)N1CC2(C1)[C@H](c1ccccc1)[C@H](CO)N2Cc1cncnc1	2	nt	nt	nt	nt	nt
COc1ccc(N2CCN(S(=O)(=O)c3cccc4cccnc34)CC2)cc1	4	nt	-2	0	-1	4
Cn1ccnc1SCC(=O)Nc1nc2ccccc2s1	-1	1	5	14*	5	-2	UHRF1 DNA bind=5;MBD2 DBD conf=1
O=C(CCS(=O)(=O)c1cc2c(cc1Cl)NC(=O)CO2)NCCc1ccccc1	-1	-1	19	31*	-1	3	UHRF1 DNA bind=7;MBD2 DBD conf=0
CCCCNC(=O)c1ccc2c(SCC(=O)O)c3c(nc2c1)CCCC3	nt	2	12	-5	-1	0
Cc1cc(C)c2c(N)c3ccccc3nc2n1	nt	nt	-12	20*	22*	0	UHRF1 DNA bind=21*;MBD2 DBD conf=25*
C[C@H]1CCCCO[C@H](CN(C)C(=O)C2CCCCC2)[C@@H](C)CN([C@@H](C)CO)C(=O)c2cc(NS(C)(=O)=O)ccc2O1	1	nt	nt	nt	nt	nt
Cc1cnc(NC(=O)c2cc(-c3ccccc3)nn2-c2ccccc2)s1	-2	0	-1	25*	-1	-3	UHRF1 DNA bind=5;MBD2 DBD conf=3
CN(C)CCNC(=O)c1cccc2[nH]c(-c3ccncc3)nc12	-5	nt	13	13*	11	-1	UHRF1 DNA bind=16;MBD2 DBD conf=20*
COc1cc(C(=O)N2CCC(N3CCCCCC3)CC2)cc(OC)c1OC	nt	2	1	-9	-1	1
Cc1noc(C)c1S(=O)(=O)Nc1ccc2c(c1)C(=O)N([C@H](C)CO)C[C@@H](C)[C@H](CN(C)Cc1ccccc1)O2	1	nt	nt	nt	nt	nt
O=C(Cc1cccs1)N(Cc1cccs1)C1(C(=O)NC2CCCC2)CCCCC1	nt	nt	4	13*	24*	4	UHRF1 DNA bind=2;MBD2 DBD conf=4
COc1ccc(/C=C2\SC(=O)N(CC(=O)Nc3ccc(O)cc3)C2=O)cc1OC	0	1	-10	-1	1	-9
Cn1nc(C(F)(F)F)cc1-c1ccc(/C=C(\C#N)C(=O)c2ccccc2)s1	-1	1	10	-5	-2	4
CNC[C@H]1OCCCC[C@@H](C)Oc2ccc(NC(=O)Nc3ccccc3)cc2C(=O)N([C@@H](C)CO)C[C@H]1C	-1	nt	nt	nt	nt	nt
Cc1ccc(Cc2c(-c3ccccc3)nc3cc(C)ccn23)cc1	-2	nt	-17	17*	27*	-4	UHRF1 DNA bind=13;MBD2 DBD conf=6
CCOc1ccc(NC(=O)CN2CCCC2c2cccs2)cc1S(=O)(=O)N1CCCC1 (centres undefined)	-1	-2	-1	42*	-1	2	UHRF1 DNA bind=7;MBD2 DBD conf=2
SMILES	CASP6 VEID inh	NSD2 HMT inh	TDP2 absorb	MBD2 inh	UHRF1 binding	LEDGF integ inh	others
CN(CC(=O)Nc1ccc(N2CCOCC2)cc1)C(=O)CCNC(=O)c1ccccc1Cl	2	1	-10	14*	5	-6	UHRF1 DNA bind=10;MBD2 DBD conf=2
CN(C)CC(=O)Nc1ccc2c(c1)[C@@H]1C[C@@H](CC(=O)NCCc3ccccc3)O[C@@H](CO)[C@@H]1O2	3	nt	nt	nt	nt	nt
CC(C)(C)[S@@](=O)N1Cc2cc(C(=O)N3CCc4ccccc4C3)nc(-c3cccc(-c4cccnc4)c3)c2[C@H]1CCO	1	nt	nt	nt	nt	nt
Fc1ccc(NC(=S)Nc2cccc3ccccc23)cc1	-1	1	6	-4	-1	6
C[C@H]1CN([C@@H](C)CO)C(=O)c2cc(NC(=O)CCCCCC(=O)Nc3ccccc3N)ccc2O[C@@H]1CN(C)S(=O)(=O)c1cn(C)cn1	-1	nt	nt	nt	nt	nt
O=C(Cn1cnc2sc(-c3ccccc3)cc2c1=O)NCc1ccccc1	nt	1	-10	4	3	4
Cc1ccc(NC(=S)N(CCCN2CCN(C)CC2)Cc2cccs2)cc1	-6	3	-17	16*	25*	4	UHRF1 DNA bind=9;MBD2 DBD conf=3
O=C(Nc1ccc(-c2nc3ccccc3[nH]2)cc1)c1ccc2c(c1)OCO2	-1	0	-21	14*	6	-38	UHRF1 DNA bind=9;MBD2 DBD conf=10
CSc1nc2ccccc2n1Cc1cccc([N+](=O)[O-])c1	0	-22	2	16*	-2	-1	UHRF1 DNA bind=6;MBD2 DBD conf=0
Cc1ccc(S(=O)(=O)Nc2ccccc2N=Cc2c(F)c(F)c(F)c(F)c2F)cc1	0	-2	0	14*	-1	2	UHRF1 DNA bind=5;MBD2 DBD conf=2
O=C(CSc1cn[nH]n1)Nc1cccc(C(=O)O)c1	-1	8	4	15*	0	0	UHRF1 DNA bind=1;MBD2 DBD conf=6
C[C@@H]1CCCCO[C@H](CN(C)Cc2ccc(C(=O)O)cc2)[C@H](C)CN([C@H](C)CO)C(=O)c2cc(NC(=O)CCC(F)(F)F)ccc2O1	1	nt	nt	nt	nt	nt
COc1ccc2c(c1OC)c(=O)n1c3ccc(OC(C)C(=O)NCCN4CCOCC4)cc3c3ccnc2c31 (centres undefined)	-4	nt	-4	36*	43*	-1	UHRF1 DNA bind=52*;MBD2 DBD conf=50*
CS(=O)(=O)Nc1ccc2c(c1)[C@H]1C[C@@H](CC(=O)NCc3ccccc3F)O[C@H](CO)[C@H]1O2	1	nt	nt	nt	nt	nt
